# Test results taken from ChEMBL document CHEMBL1156469 (2007).
# Activity calls are given as the source filed them. The rule behind the calls is not given here.
# Legend:
# [1] = target: T1, Alkaline phosphatase (Mus musculus) (UniProt Q9EQ79); test: Increase in ALP activity in mouse MC3T3-E1 cells at 0.1 to 10 uM after 7 days; type: cell-based
# T1 sequence (whole entry): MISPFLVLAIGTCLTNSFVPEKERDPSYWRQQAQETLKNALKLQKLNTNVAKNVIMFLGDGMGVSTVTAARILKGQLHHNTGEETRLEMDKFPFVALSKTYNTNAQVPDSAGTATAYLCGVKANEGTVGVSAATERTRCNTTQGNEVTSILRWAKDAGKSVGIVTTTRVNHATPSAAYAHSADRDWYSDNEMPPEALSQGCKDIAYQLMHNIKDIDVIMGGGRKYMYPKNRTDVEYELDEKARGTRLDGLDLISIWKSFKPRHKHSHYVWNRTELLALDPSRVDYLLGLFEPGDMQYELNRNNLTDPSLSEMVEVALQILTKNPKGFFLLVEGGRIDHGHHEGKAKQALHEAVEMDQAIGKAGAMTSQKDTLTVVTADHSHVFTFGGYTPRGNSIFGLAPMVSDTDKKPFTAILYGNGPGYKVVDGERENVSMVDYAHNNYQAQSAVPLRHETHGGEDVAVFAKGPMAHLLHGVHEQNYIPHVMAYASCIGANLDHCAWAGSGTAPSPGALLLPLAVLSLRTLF
# Osteoblast [2] = test: Increase in proliferation of rat primary osteoblast cells at 0.1 to 10 uM after 24 hr by flow cytometry; type: functional, cell-based
# [3] = target: T2, Estrogen receptor (Mus musculus) (UniProt P19785); test: Reversal of increase in DNA-binding activity of ERalpha in nuclear extracts of mouse MC3T3-E1 cells by electrophoretic mobility shift assays in presence of ICI-182780; type: cell-based
# T2 sequence (whole entry): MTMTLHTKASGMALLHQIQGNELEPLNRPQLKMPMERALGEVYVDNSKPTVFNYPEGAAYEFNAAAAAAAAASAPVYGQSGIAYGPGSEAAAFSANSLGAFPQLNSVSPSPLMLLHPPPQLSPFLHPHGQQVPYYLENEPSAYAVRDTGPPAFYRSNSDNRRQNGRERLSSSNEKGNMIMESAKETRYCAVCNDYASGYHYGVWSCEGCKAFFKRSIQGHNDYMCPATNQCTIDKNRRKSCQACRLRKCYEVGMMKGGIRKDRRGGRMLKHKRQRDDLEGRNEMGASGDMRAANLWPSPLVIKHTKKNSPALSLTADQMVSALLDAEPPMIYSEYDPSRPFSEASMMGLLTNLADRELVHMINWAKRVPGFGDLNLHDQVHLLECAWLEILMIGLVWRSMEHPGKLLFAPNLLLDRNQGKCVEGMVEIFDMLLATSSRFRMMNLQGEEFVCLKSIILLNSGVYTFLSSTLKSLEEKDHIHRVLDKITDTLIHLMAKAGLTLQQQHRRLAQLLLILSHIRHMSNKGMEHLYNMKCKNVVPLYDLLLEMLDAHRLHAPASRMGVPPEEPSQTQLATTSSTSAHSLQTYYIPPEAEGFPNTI
# Outline: (§1)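 Nuclear extracts of MC3T3-E1 cells. ER-binding probe [α-32P]dCTP end-labeled, 20-min binding at room temperature, 5-fold unlabeled competitor where used. Complexes resolved on 5% nondenaturing PAGE in Tris-borate-EDTA pH 8.3, then autoradiography.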
# [4] = target: Forkhead box protein O3 (Homo sapiens) (UniProt O43524); test: Enhancement of FOXO3a activity in human MDA-MB-231 cells transfected with dominant negative Akt mutant; type: cell-based
# Chain of Forkhead box protein O3 (Homo sapiens) (O43524 whole entry): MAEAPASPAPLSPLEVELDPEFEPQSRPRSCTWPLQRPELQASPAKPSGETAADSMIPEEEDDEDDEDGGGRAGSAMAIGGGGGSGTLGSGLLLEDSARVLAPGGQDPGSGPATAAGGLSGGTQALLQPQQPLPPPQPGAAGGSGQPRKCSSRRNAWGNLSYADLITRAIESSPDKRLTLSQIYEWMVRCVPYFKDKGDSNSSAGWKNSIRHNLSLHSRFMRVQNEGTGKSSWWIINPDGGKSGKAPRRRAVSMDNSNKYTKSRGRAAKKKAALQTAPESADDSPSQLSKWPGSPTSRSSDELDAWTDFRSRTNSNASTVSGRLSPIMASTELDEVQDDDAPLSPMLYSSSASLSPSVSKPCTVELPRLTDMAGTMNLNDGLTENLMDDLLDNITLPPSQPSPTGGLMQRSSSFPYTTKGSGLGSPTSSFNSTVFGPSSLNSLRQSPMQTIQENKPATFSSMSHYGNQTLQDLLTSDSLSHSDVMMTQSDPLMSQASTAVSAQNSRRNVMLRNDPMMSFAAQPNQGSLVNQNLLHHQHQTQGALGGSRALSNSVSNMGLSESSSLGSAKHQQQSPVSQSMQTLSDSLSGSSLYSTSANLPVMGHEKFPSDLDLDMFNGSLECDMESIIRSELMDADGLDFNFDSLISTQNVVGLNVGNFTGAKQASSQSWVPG
# Outline: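 MDA-MB-231 cells transfected with vector, constitutively active Akt or dominant negative Akt, treated ± compound; analyzed by Western blotting and BMP-2 promoter luciferase activity.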
# Osteoblast [5] = test: Effect on procollagen 18alpha 1 gene expression in rat primary osteoblast cells assessed as expression ratio of treated to untreated control by microarray analysis; type: functional
# Outline: (§2)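 Resveratrol-treated and vehicle-treated primary osteoblasts were profiled on a mouse osteogenesis-focused cDNA array (GEArray Q series) built to track gene expression during osteogenic differentiation. Each gene's signal in treated cells was expressed as a ratio to untreated control.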
# Osteoblast [6] = test: Effect on alkaline phosphatase 2 gene expression in rat primary osteoblast cells assessed as expression ratio of treated to untreated control by microarray analysis; type: functional
# [7] = target: RAC-alpha serine/threonine-protein kinase (Homo sapiens) (UniProt P31749); test: Reversal of induction of Akt inactivation in human MDA-MB-231 cells transfected with constitutively activated Akt mutant; type: cell-based
# Chain of RAC-alpha serine/threonine-protein kinase (Homo sapiens) (P31749 whole entry): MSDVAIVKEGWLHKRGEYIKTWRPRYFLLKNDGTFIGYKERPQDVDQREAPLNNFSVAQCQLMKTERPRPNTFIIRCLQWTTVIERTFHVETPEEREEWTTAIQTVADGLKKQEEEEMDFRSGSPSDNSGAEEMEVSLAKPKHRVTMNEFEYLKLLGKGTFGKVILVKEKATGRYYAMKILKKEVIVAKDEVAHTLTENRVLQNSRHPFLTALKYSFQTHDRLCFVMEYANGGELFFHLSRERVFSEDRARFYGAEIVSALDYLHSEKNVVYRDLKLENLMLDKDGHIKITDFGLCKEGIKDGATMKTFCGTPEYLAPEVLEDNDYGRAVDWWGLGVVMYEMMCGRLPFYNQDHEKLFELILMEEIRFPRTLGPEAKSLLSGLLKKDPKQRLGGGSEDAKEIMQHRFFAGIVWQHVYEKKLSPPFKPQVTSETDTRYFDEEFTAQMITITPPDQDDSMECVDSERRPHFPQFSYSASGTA
# [8] = Reversal of increase in pBMP2 expression in rat primary osteoblast cells at 1 uM by luciferase method in presence of PP2; type: functional, cell-based
# Osteoblast [9] = test: Effect on procollagen 4 alpha 4 gene expression in rat primary osteoblast cells assessed as expression ratio of treated to untreated control by microarray analysis; type: functional; outline: as §2
# [10] = Reversal of induction in BMP2 expression in mouse MC3T3-E1 cells at 1 uM by Western blot in presence of PP2; type: functional, cell-based
# Outline: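 Src phosphorylation, ERα nuclear translocation and BMP-2 protein analysed by Western blot with ECL detection. Three independent experiments.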
# Osteoblast [11] = test: Reversal of increase in ER.DNA complex in rat primary osteoblast cells transfected with dominant-negative mutant Src expression vector at 1 uM by RT-PCR; type: functional, cell-based
# MG-63 = test: Increase in osteopontin levels in human MG63 cells at 1 uM after 72 hrs by ELISA; type: functional, cell-based
# Outline: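 Cells treated with 1 μm for 72 h; osteocalcin or osteopontin in culture medium by sandwich ELISA, HRP-streptavidin/TMB, 450 nm; percent change versus untreated control.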
# [12] = target: Alkaline phosphatase (Rattus norvegicus) (UniProt Q9JKS8); test: Inhibition of induction of ALP activity in rat primary osteoblast cells at 1 uM after 48 hrs in presence of BMP2-specific neutralizing antibody; type: cell-based
# Chain of Alkaline phosphatase (Rattus norvegicus) (Q9JKS8 as listed by the source): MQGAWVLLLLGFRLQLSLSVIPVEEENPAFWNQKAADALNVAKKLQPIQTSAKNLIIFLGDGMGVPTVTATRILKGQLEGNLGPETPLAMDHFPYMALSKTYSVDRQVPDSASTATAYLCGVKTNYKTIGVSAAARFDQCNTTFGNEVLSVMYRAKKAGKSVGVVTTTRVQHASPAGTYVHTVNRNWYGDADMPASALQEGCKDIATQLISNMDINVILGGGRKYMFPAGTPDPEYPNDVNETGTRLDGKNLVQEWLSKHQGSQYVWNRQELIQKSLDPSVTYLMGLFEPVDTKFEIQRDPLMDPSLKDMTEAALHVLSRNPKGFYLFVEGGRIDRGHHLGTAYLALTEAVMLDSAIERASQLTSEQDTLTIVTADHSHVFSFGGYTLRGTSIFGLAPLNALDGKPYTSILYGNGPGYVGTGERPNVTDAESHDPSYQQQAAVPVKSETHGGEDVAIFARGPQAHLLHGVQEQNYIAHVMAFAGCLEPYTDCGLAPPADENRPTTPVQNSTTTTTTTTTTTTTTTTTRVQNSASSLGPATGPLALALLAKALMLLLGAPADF
# MCF7 [13] = test: Antiproliferative activity against human MCF7 cells at 1 uM by flow cytometry; type: functional, cell-based
# Outline: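 Proliferation was measured by DNA flow cytometry. Incubations were run in triplicate across three separate experiments, and values are means ± S.D.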
# Osteoblast [14] = test: Effect on procollagen 4 alpha 1 gene expression in rat primary osteoblast cells assessed as expression ratio of treated to untreated control by microarray analysis; type: functional; outline: as §2
# Osteoblast [15] = test: Effect on transforming growth factor beta 3 gene expression in rat primary osteoblast cells assessed as expression ratio of treated to untreated control by microarray analysis; type: functional; outline: as §2
# MCF7 [16] = test: Antitumor activity against human MCF7 cells xenografted in SCID mouse orthotropic model assessed as inhibition of 17beta estradiol-induced tumor formation at 10 mg/kg for 2 days; type: functional; design: scale not given: the % may be the effect or the level left
# Outline: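 Tumor cells were inoculated orthotopically into the mammary fat pad of 6-week-old female SCID mice. […] Tumor volume was calculated as LW2/2. Tumor formation was scored as mice with tumors per total (20 per group), and tumor weight as mean ± S.D. Groups were compared by one-way ANOVA with LSD post-hoc comparisons.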
# Osteoblast [17] = test: Effect on epidermal growth factor gene expression in rat primary osteoblast cells assessed as expression ratio of treated to untreated control by microarray analysis; type: functional
# Osteoblast [18] = test: Effect on integrin alpha V gene expression in rat primary osteoblast cells assessed as expression ratio of treated to untreated control by microarray analysis; type: functional; outline: as §2
# [19] = target: T2, Estrogen receptor (Mus musculus); test: Reversal of increase in DNA-binding activity of ERalpha in nuclear extracts of mouse MC3T3-E1 cells by electrophoretic mobility shift assays in presence of PP2; type: cell-based; outline: as §1
compound,measurement,setting,value
Oc1ccc(/C=C/c2cc(O)cc(O)c2)cc1 [RESVERATROL],Activity,[1],Active
same,Activity,Osteoblast [2],Active
same,Activity,[3],Active
same,Activity,[4],Active
same,Ratio,Osteoblast [5],3.16
same,Ratio,Osteoblast [6],8.63
same,Activity,[7],Active
same,Activity,[8],Active
same,Ratio,Osteoblast [9],4.98
same,Activity,[10],Active
same,Activity,Osteoblast [11],Active
same,Activity,MG-63,Active
same,Activity,[12],Active
same,Activity,MCF7 [13],Active
same,Ratio,Osteoblast [14],8.15
same,Ratio,Osteoblast [15],2.56
same,Activity,MCF7 [16],40%
same,Ratio,Osteoblast [17],0.55
same,Ratio,Osteoblast [18],4.64
same,Activity,[19],Active
